Reference: ChEMBL document CHEMBL1146906, “Novel potent anticonvulsant agent containing a tetrahydroisoquinoline skeleton” (2006)

Tests used:
Mus musculus [1] = experiment: Anticonvulsant activity against tonic phase of audiogenic seizures in ip dosed DBA/2 mouse; type: functional; conditions: DBA/2, ip
In short: (§1)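 DBA/2 mice of either sex, groups of 10, given vehicle or each dose intraperitoneally, then exposed to auditory stimulation […]. Incidence of each seizure phase scored. ED50 per phase from dose-response curves fitted by Litchfield and Wilcoxon method. Groups compared by Fisher's exact probability test.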

Mus musculus [2] = experiment: Anticonvulsant activity against clonic phase of audiogenic seizures in ip dosed DBA/2 mouse; type: functional; conditions: DBA/2, ip; in short: as §1
[3] = biological target: Glutamate NMDA receptor (Rattus norvegicus) (UniProt P35439+Q00959+Q00960+Q00961+Q62645+Q8VHN2+Q9R1M7); experiment: Displacement of [3H]CGP-39653 from NMDA receptor at 0.5 uM; type: protein-complex assay
In short: (§2)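 Radioligand binding assays run at 0.5 µM test compound, using [3H]AMPA, [3H]CGP 39653 or [3H]kainic acid as ligand.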

[4] = biological target: Glutamate receptor ionotropic, kainate (Rattus norvegicus) (UniProt P22756+Q01812+P42260+P42264+Q63273); experiment: Displacement of [3H]kainic acid from kainate receptor at 0.5 uM; type: protein-complex assay; in short: as §2
Rattus norvegicus = species: Rattus norvegicus; experiment: Inhibition of AMPA-induced membrane current in Wistar rat olfactory cortex at 0.5 uM by voltage clamp method; type: functional; design: scale not given: the % may be the effect or the level left
In short: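 Transverse olfactory cortex slices from male Wistar rats, kept in oxygenated Krebs solution and superfused with 1 µM TTX. Neurons voltage-clamped at -70 mV. Test agent diluted from DMSO stock into Krebs (0.1-1% v/v DMSO) and pre-incubated 10 min. Peak inward currents evoked by 0.25-5 µM AMPA measured. Pooled means, N = 7.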

[5] = biological target: Glutamate receptor ionotropic, AMPA (Rattus norvegicus) (UniProt P19491+P19492+P19493+P19490); experiment: Displacement of [3H]AMPA from AMPA receptor at 0.5 uM; type: protein-complex assay; in short: as §2

Row | SMILES | ED50 (Mus musculus [1]) [µmol/kg] | ED50 (Mus musculus [2]) [µmol/kg] | other results
1 | COc1cc2c(cc1OC)C(c1ccc([N+](=O)[O-])cc1)N(C(=O)CN1CCOCC1)CC2 (stereo not drawn) | 56.5 | > 100 | –
2 | CCN(CC)CC(=O)N1CCc2cc(OC)c(OC)cc2C1c1ccc([N+](=O)[O-])cc1 (stereo not drawn) | > 100 | > 100 | –
3 | COc1cc2c(cc1OC)C(c1ccccc1)N(C(=O)CN1CCCCC1)CC2 (stereo not drawn) | > 100 | > 100 | –
4 | COc1cc2c(cc1OC)C(c1cccc(N)c1)N(C(=O)CN1CCCCC1)CC2 (stereo not drawn) | 47.3 | 70.2 | –
5 | COc1cc2c(cc1OC)C(c1ccc(F)cc1)N(C(=O)CN1CCOCC1)CC2 (stereo not drawn) | 46.9 | 71.7 | –
6 | COc1cc2c(cc1OC)C(c1ccccc1)N(C(=O)CN1CCOCC1)CC2 (stereo not drawn) | > 100 | > 100 | –
7 | COc1cc2c(cc1OC)C(c1cccc([N+](=O)[O-])c1)N(C(=O)CN1CCCCC1)CC2 (stereo not drawn) | 82.8 | > 100 | –
8 | CCN(CC)CC(=O)N1CCc2cc(OC)c(OC)cc2C1c1ccc(Br)cc1 (stereo not drawn) | 24.7 | 50.5 | –
9 | CCN(CC)CC(=O)N1CCc2cc(OC)c(OC)cc2C1c1cccc([N+](=O)[O-])c1 (stereo not drawn) | 16.7 | 38.6 | –
10 | CCN(CC)CC(=O)N1CCc2cc(OC)c(OC)cc2C1c1ccc(F)cc1 (stereo not drawn) | 33 | 44.5 | –
11 | CCN(CC)CC(=O)N1CCc2cc(OC)c(OC)cc2C1c1ccccc1 (stereo not drawn) | 34.8 | 49.1 | –
12 | COc1cc2c(cc1OC)C(c1ccc(N)cc1)=NNC(=O)C2 | – | 15 | –
13 | COc1cc2c(cc1OC)C(c1ccc([N+](=O)[O-])cc1)N(C(=O)CN1CCCCC1)CC2 (stereo not drawn) | > 100 | > 100 | –
14 | COc1cc2c(cc1OC)C(c1ccc(Br)cc1)N(C(=O)CN1CCCCC1)CC2 (stereo not drawn) | – | – | Activity [3]: < 6%; Activity [4]: < 6%; Activity (Rattus norvegicus): 6%; Activity [5]: < 6%
15 | CCN(CC)CC(=O)N1CCc2cc(OC)c(OC)cc2C1c1cccc(N)c1 (stereo not drawn) | 50.5 | 111 | –
16 | CC(=O)N1N=C(c2ccc(N)cc2)c2cc3c(cc2C[C@H]1C)OCO3 [TALAMPANEL] | 9.7 | – | –
17 | COc1cc2c(cc1OC)C(c1ccc(N)cc1)N(C(=O)CN1CCOCC1)CC2 (stereo not drawn) | 63.4 | 87.5 | –
18 | COc1cc2c(cc1OC)C(c1cccc(N)c1)N(C(=O)CN1CCOCC1)CC2 (stereo not drawn) | 34.3 | 63.4 | –
19 | COc1cc2c(cc1OC)C(c1ccc(Cl)cc1)N(C(C)=O)CC2 (stereo not drawn) | – | – | Activity (Rattus norvegicus): 7%
20 | COc1cc2c(cc1OC)C(c1ccc(Cl)cc1)N(C(=O)CN1CCOCC1)CC2 (stereo not drawn) | 82.8 | > 100 | –
21 | COc1cc2c(cc1OC)C(c1ccc(F)cc1)N(C(=O)CN1CCCCC1)CC2 (stereo not drawn) | 63 | 82.8 | –
22 | COc1cc2c(cc1OC)C(c1cccc([N+](=O)[O-])c1)N(C(=O)CN1CCOCC1)CC2 (stereo not drawn) | > 100 | > 100 | –
23 | COc1cc2c(cc1OC)C(c1ccc(Cl)cc1)N(C(=O)CN1CCCCC1)CC2 (stereo not drawn) | 17 | 39.8 | –
24 | COc1cc2c(cc1OC)C(c1ccc(Br)cc1)N(C(=O)CN1CCOCC1)CC2 (stereo not drawn) | 83.8 | > 100 | –
25 | CCN(CC)CC(=O)N1CCc2cc(OC)c(OC)cc2C1c1ccc(Cl)cc1 (stereo not drawn) | 11.8 | 24.7 | –
26 | COc1cc2c(cc1OC)C(c1ccc(N)cc1)N(C(=O)CN1CCCCC1)CC2 (stereo not drawn) | 45.3 | 84.9 | –
27 | CCN(CC)CC(=O)N1CCc2cc(OC)c(OC)cc2C1c1ccc(N)cc1 (stereo not drawn) | 49 | 80.2 | –
